According to ChEMBL document CHEMBL2401632, “New bioactive dihydrofuranocoumarins from the roots of the Tunisian Ferula lutea (Poir.) Maire” (Bioorg Med Chem Lett, 2013):
Converted amounts (≈) assume the structure as drawn.

Assays:
[1] = Antioxidant activity assessed as ABTS radical scavenging activity after 10 mins by spectrophotometric analysis; assay type: functional
Summary of the method: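 ABTS radical cation was made from 7 mM ABTS in water plus potassium persulfate (2.45 mM final), left 12 h in the dark at room temperature, then diluted in methanol to A734 0.706 ± 0.009. 1 mL of this was mixed with 1 mL of methanolic sample at several concentrations. […] Run in triplicate with a BHT positive control.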

[2] = system: Radical scavenging activity; test: Antioxidant activity assessed as DPPH free radical scavenging activity after 30 mins by spectrophotometric analysis; assay type: functional
Summary of the method: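 Daily methanolic DPPH solution was adjusted to A517 = 1.1. Methanolic sample at several concentrations was added to 1 mL, incubated 30 min at 37 °C, then A517 was read. Scavenging % = [(Acontrol − Asample)/Acontrol] × 100. Run in triplicate with BHT as positive control.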

[3] = Antioxidant activity assessed as superoxide radical scavenging activity after 2 mins by NBT reduction assay; assay type: functional
Summary of the method: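 The 1 mL reaction held 20 mM phosphate buffer pH 7.4, NADH 73 µM, NBT 50 µM, PMS 15 µM and sample at several concentrations. After 2 min at ambient temperature, formazan was read at A562 against a blank. % scavenging was taken vs control. Done three times, with BHT as comparator.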

[4] = Antioxidant activity assessed as H2O2 scavenging activity by NBT reduction assay; assay type: functional
Summary of the method: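 H2O2 at 43 mM was prepared in 0.1 M phosphate buffer, pH 7.4. 100 µL of test solution was added along with NADH (73 µM), NBT (50 µM) and PMS (15 µM), 500 µL each. Percent H2O2 scavenged = [(Acontrol − Asample)/Acontrol] × 100.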

[5] = system: HCT-116; test: Cytotoxicity against human HCT116 cells after 96 hrs by MTT assay; assay type: functional, cell-based; conditions: HCT-116, 96 h
Summary of the method: (§1)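 Cells were seeded at 5000 or 10,000 per well and exposed to medium with various sample concentrations for 96 h, with 0.1% DMSO as vehicle control. MTT (5 mg/mL in PBS) was then added for 4 h at 37 °C, 5% CO2. Formazan was dissolved in DMSO and read at OD 570 nm.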

[6] = system: HT-29; test: Cytotoxicity against human HT-29 cells after 96 hrs by MTT assay; assay type: functional, cell-based; conditions: HT-29, 96 h
Summary of the method: as §1, with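 “nm. IC50 is the concentration giving 50% toxicity; duplicate tests, mean ± SD (n = 2).” for “nm.”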

[7] = system: MT4; test: Cytotoxicity against human MT4 cells after 96 hrs by MTT assay; assay type: functional, cell-based; conditions: MT4, 96 h
[8] = system: Radical scavenging activity; test: Antioxidant activity assessed as DPPH free radical scavenging activity by spectrophotometric analysis; assay type: functional
[9] = target: Acetylcholinesterase (Homo sapiens, UniProt P22303); test: Inhibition of acetylcholinesterase (unknown origin) using acetylcholine iodide as substrate preincubated for 15 mins prior to substrate addition by spectrophotometric analysis
Acetylcholinesterase, sequence (P22303 whole entry): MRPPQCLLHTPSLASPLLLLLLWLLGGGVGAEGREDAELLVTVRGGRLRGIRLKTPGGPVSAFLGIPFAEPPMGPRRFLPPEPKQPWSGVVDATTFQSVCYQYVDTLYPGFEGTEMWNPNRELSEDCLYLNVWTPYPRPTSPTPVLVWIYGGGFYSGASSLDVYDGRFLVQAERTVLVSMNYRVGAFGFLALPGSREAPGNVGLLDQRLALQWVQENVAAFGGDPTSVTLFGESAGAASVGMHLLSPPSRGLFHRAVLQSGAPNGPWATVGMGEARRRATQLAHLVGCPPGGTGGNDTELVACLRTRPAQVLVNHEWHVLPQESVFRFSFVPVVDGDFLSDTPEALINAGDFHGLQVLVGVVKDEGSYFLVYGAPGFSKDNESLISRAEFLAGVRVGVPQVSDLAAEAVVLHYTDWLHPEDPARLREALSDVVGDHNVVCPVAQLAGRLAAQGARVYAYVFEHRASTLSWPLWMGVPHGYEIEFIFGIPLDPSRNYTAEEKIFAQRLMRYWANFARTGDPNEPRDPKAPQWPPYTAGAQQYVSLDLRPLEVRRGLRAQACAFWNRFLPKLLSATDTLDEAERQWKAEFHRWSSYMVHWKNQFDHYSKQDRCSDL

[10] = system: PANC-1; test: Cytotoxicity against human PANC1 cells after 96 hrs by MTT assay; assay type: functional, cell-based; conditions: PANC-1, 96 h
[11] = Cytotoxicity against human MES-SA/Dx5 cells after 96 hrs by MTT assay; assay type: functional, cell-based; conditions: MES-SA/Dx5, 96 h
[12] = Antioxidant activity assessed as superoxide radical scavenging activity measured every 30 seconds for 5 mins by spectrophotometric analysis; assay type: functional
[13] = system: AGS; test: Cytotoxicity against human AGS cells after 96 hrs by MTT assay; assay type: functional, cell-based
[14] = Antioxidant activity assessed as ABTS radical scavenging activity after 6 mins by spectrophotometric analysis; assay type: functional
[15] = Antioxidant activity assessed as hydroxyl radical scavenging activity after 20 mins by spectrophotometric analysis; assay type: functional
[16] = system: K562; test: Cytotoxicity against human K562 cells after 96 hrs by MTT assay; assay type: functional, cell-based; conditions: K562, 96 h

For Cc1cc(C(C)(C)C)c(O)c(C(C)(C)C)c1 [BUTYLATED HYDROXYTOLUENE], which IC50 [1] is on record?
The IC50 was 6.85 µM.

What about the IC50 ([2]; read-out: IC50) of the same compound?
Its IC50 is 9.02 µM.

And the IC50 [3]?
The IC50 was 7.26 µM.

And the IC50 [4]?
The IC50 was 6.38 µM.

What does the source list for O=c1ccc2ccc(O)cc2o1 [UMBELLIFERONE]?
IC50 [5]: 8.05 µM; IC50 [6]: 4.35 µM; IC50 [7]: 2340 µM; IC50 [8]: 36.1 mg/L (≈ 223 µM)

What does the source list for C/C=C(\C)C(=O)OC(C)(C)[C@@H]1Cc2cc3ccc(=O)oc3cc2O1?
IC50 [5]: 7.6 µM; IC50 [6]: 0.93 µM; IC50 [9]: > 100 µM

What does the source list for COc1c2occc2cc2ccc(=O)oc12 [METHOXSALEN]?
IC50 [5]: > 100 µM; IC50 [10]: 83.3 µM; IC50 [6]: > 100 µM; IC50 [9]: 0.76 µM

For CC(C)=CC(=O)OC(C)(C)[C@@H]1Cc2cc3ccc(=O)oc3cc2O1 [(-)-PRANTSCHIMGIN], which IC50 [5] is on record?
The IC50 was 15 µM.

What about the IC50 [6] of the same compound?
Its IC50 is 5.2 µM.

What about the IC50 [11] of the same compound?
The IC50 was 3.1 µM.

And the IC50 [9]?
Its IC50 is > 100 µM.

For O=C(O)/C=C/c1ccc(O)c(O)c1 [CAFFEIC ACID], which IC50 [5] is on record?
Its IC50 is 29.7 µM.

And the IC50 [12]?
The IC50 was 0.38 mg/L (≈ 2.11 µM).

What about the IC50 [6] of the same compound?
Its IC50 is 27.2 µM.

And the IC50 [13]?
The IC50 was 129 µM.

What about the IC50 [2] of the same compound?
Its IC50 is 0.39 mg/L.

And the IC50 [14]?
Its IC50 is 0.57 mg/L (≈ 3.16 µM).

What about the IC50 [15] of the same compound?
The IC50 was 0.37 mg/L (≈ 2.05 µM).

And the IC50 [9]?
The IC50 was > 100 µM.

For CC(=O)O[C@H]1C(=O)[C@@]2(C)[C@H]([C@H](OC(=O)c3ccccc3)[C@]3(O)C[C@H](OC(=O)[C@H](O)[C@@H](NC(=O)c4ccccc4)c4ccccc4)C(C)=C1C3(C)C)[C@]1(OC(C)=O)CO[C@@H]1C[C@@H]2O [PACLITAXEL], which IC50 [6] is on record?
Its IC50 is 0.00198 µM.

With O=c1ccc2cc3ccoc3cc2o1 [PSORALEN] as the compound, how does the IC50 [5] read?
The IC50 was 45.6 µM.

And the IC50 [16]?
The IC50 was 131 µM.

What about the IC50 [6] of the same compound?
The IC50 was 41.7 µM.

What about the IC50 [9] of the same compound?
The IC50 was 6.48 µM.
